# TRPC4 potent: positive allosteric modulators of TRPC4, primary screen, cell-based, mouse TRPC4beta, HEK293 mu-opioid, Fluo-4 calcium; DAMGO EC20, Fluo-4 Ca2+ flux; hits give high values; B-score at 10 µM; actives 0.42% (n = 310,000);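 active = B-score of calcium response area above 5 SD of library B-scores, with initial fluorescence ratio within 5 SD of library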;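 note: B-score of integrated fluorescence ratio over time as area under calcium response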
# TRPC4 agonist: activators of mouse TRPC4 channel, primary screen, Fluo4 calcium, HEK293 TRPC4beta/mu-opioid cells; Short transient receptor potential channel 4 (Mus musculus), Q9QUQ5; Fluo4 calcium fluorescence; hits give high values; B-score at 10 µM; actives 0.49% (n = 310,000); AID 2237, 2010;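 active = B-score above 5 SD of library B-scores, and initial fluorescence ratio not above library mean plus 5 SD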;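 note: positive B-score marks a calcium rise read as TRPC4 activation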
#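 Incubation: 45 min room-temperature Fluo4 loading, 110 s read / System: HEK293 cells stably co-expressing mouse TRPC4beta and mu-opioid receptor / Signal: Fluo4 fluorescence, kinetic / Control set: buffer (low) and maximal DAMGO (high) / Measure: integrated baseline-normalised fluorescence ratio, converted to per-well B score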
# TRPC6 inh: mouse TRPC6 channel inhibitors, primary screen, cell-based, HEK293, membrane potential dye; Short transient receptor potential channel 6 (Mus musculus), Q61143; ACh-evoked depolarization; hits give low values; B-score at 10 µM; actives 1.1% (n = 310,000); AID 2553, 2010;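 active = B-score under library mean minus 3 SD, initial fluorescence not abnormally high, positive integrated signal ratio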;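 note: B-score derived from integrated fluorescence ratio over the kinetic read; more negative B-score means stronger inhibition of depolarization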
# TRPC6 act: mouse TRPC6 channel activators, primary screen, cell-based, HEK293, membrane potential dye; actives 0.13% (n = 310,000); AID 2550, 2010; HEK293-TRPC6 membrane potential dye fluorescence; hits give high values; B-score at 10 µM; Short transient receptor potential channel 6 (Mus musculus), Q61143;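 active = B-score of the integrated fluorescence ratio above library mean plus 3 SD, and starting fluorescence ratio within library mean plus 5 SD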;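 note: higher score means more depolarization so channel activation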
# TRPC4 inh: inhibitors of mouse TRPC4 channel, primary screen, Fluo4 calcium, HEK293 TRPC4beta/mu-opioid cells. actives 0.39% (n = 300,000). Short transient receptor potential channel 4 (Mus musculus), Q9QUQ5. B-score at 10 µM. AID 2247, 2010. DAMGO-evoked Fluo4 calcium flux; hits give low values;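 active = B-score over 3 SD under the library average, no early fluorescence shift, positive overall ratio signal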
#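 Assay system: HEK293 cells with stable TRPC4beta plus mu-opioid receptor expression. Dosing: single dose. Measured by: Fluo4 Ca2+ flux fluorescence. Also added: DAMGO in two steps, submaximal then maximal. Read-out: B score from integrated Fluo4 fluorescence ratio.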
# TRPC4 sel inh 2: second selectivity test of TRPC6 inhibitors: effect on mouse TRPC4; inhibition, % at 10 µM; actives 42% (n = 920); shares compounds with TRPC6 inh; HEK293 TRPC4/MOR, membrane potential dye fluorescence; channel activated by saturating DAMGO dose;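 active = compounds whose fluorescence signal differed from control wells by over 3 SD, either direction, in both duplicate plates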
# TRPC4 spec: mouse TRPC4 modulation by TRPC6 hits, confirmation, selectivity assay for TRPC6 inhibitor project, cell-based, HEK293 TRPC4/mu-opioid, membrane potential dye | shares compounds with TRPC6 inh | actives 61% (n = 920) | membrane potential fluorescence | activity change, negative = inhibition, % at 10 µM;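 active = rise or fall in signal beyond 3 SD of buffer-only wells in both replicate plates, either sign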;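 note: integrated kinetic ratio of fluorescence range over baseline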
# HEK293 MPD ctr 2-1: nonspecific membrane potential effects, parental HEK293, confirmation, counter-screen for TRPC6 inhibitor project, cell-based, second counter screen; shares compounds with TRPC6 inh; parental HEK293 membrane potential dye fluorescence; maximal acetylcholine challenge after compound addition; signal change vs control, % at 10 µM; actives 31% (n = 920); AID 2779, 2010;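 active = membrane potential signal moving either way by over 3 SD of the maximum-effect control, in both duplicate plates, meaning non-specific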
# HEK293 MPD ctr-1: membrane potential modulation in parental HEK293, confirmation, counter-screen for TRPC6 inhibitor project, cell-based | parental HEK293 membrane potential dye fluorescence | membrane potential signal change, % at 10 µM | shares compounds with TRPC6 inh | actives 60% (n = 920) | AID 2780, 2010;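 active = membrane potential signal shifting up or down by more than 3 SD of buffer-only wells, on both duplicate plates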
# HEK293 MPD ctr-2: parental HEK293 membrane potential modulation, confirmation, counter-screen for TRPC6 modulator project, cell-based. shares compounds with TRPC6 inh. membrane potential dye fluorescence. membrane potential signal change, % at 10 µM. actives 51% (n = 2,400);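 active = membrane potential signal moves up or down beyond 5 SD from buffer-only wells, on both duplicate plates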
# HEK293 MPD ctr 2-2: parental HEK293 nonspecific activity of TRPC6 modulators, second screen; shares compounds with TRPC6 inh; membrane potential dye fluorescence; after compound, maximal acetylcholine stimulation; inhibition, % at 10 µM; actives 14% (n = 2,400);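 active = membrane potential signal drops by more than 5 SD from the mean control signal, in both duplicate plates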;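 note: plate controls were acetylcholine ECmax control wells for no effect and buffer only wells for full effect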
# TRPC4/MOR mod: TRPC4 modulation by TRPC6 hit compounds, confirmation, selectivity assay for TRPC6 modulator project, cell-based, HEK293 TRPC4/mu-opioid, membrane potential dye, mouse | shares compounds with TRPC6 inh | membrane potential fluorescence | percent change from control (negative = decrease, positive = increase), % at 10 µM | actives 69% (n = 2,400);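 active = membrane potential signal moved up or down beyond 5 SD of buffer control wells, in both duplicate plates, actives on both sides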;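 note: plate controls were assay buffer wells for no effect and DAMGO maximal-effect wells for full effect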
# TRPC4 ctr inh 2: second selectivity test of TRPC6 modulators against mouse TRPC4; actives 55% (n = 2,400); HEK293 TRPC4/mu-opioid, membrane potential dye fluorescence; stimulated with maximal-effect DAMGO; shares compounds with TRPC6 inh; inhibition, % at 10 µM;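 active = drop in membrane potential signal beyond 5 SD of the control wells in both duplicate plates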;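 note: TRPC4 counter screen for TRPC6 hits run under conditions tuned for TRPC6 not TRPC4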
# TRPC6 inh conf: mouse TRPC6 channel inhibitors, confirmation, HEK293 cells, membrane potential dye, duplicate; inhibition, % at 10 µM; shares compounds with TRPC6 inh; ACh-evoked depolarization; actives 43% (n = 3,300);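 active = fluorescence ratio falls more than 5 SD below the full-stimulation control mean, in both duplicate runs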;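 note: integrated fluorescence ratio of peak minus minimum over baseline after agonist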
# TRPC6 act confirm: mouse TRPC6 channel activators, confirmation, HEK293 cells, membrane potential dye, duplicate. shares compounds with TRPC6 inh. HEK293-TRPC6 membrane potential dye fluorescence, FDSS. activation, % at 10 µM. actives 11% (n = 2,800). AID 488961, 2010;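 active = ratio signal rise beyond 5 SD above unstimulated control wells' mean, seen in both duplicate runs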;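 note: plate controls were buffer EC0 wells for no effect and acetylcholine ECmax response for full effect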
# * = called active by the depositor; i = inactive; . = not tested or not shown. In the library only some 2.3% were active in any assay of this set; here they are far more common.
SMILES,TRPC4 potent,TRPC4 agonist,TRPC6 inh,TRPC6 act,TRPC4 inh,HEK293 MPD ctr-2,HEK293 MPD ctr 2-2,TRPC4/MOR mod,TRPC4 ctr inh 2,TRPC6 inh conf,TRPC6 act confirm,others
O=C(c1cccc(Cl)c1)N1CCCc2ccccc21,i,i,i,i,i,.,.,.,.,.,.,
Cc1cccc(NC2=C(NCCO)C(=O)c3ccccc3C2=O)c1,i,i,-11*,i,i,-252%*,i,-50%*,66%*,52%*,i,
CCOCCCNC(=O)CN1C(=O)COc2ccc(S(=O)(=O)N3CCOCC3)cc21,i,i,i,i,i,.,.,.,.,.,.,
CC(=O)N(C)c1nnc(-c2cnccn2)s1,i,i,-6.5*,i,i,-234%*,i,-32%*,i,i,i,
Cc1cccc2nc(CNC(=O)CC3C(=O)NCCN3Cc3cccc(F)c3)cn12 (stereo not drawn),i,i,i,i,i,.,.,.,.,.,.,
O=C(CN1CCN(Cc2ccccc2)CC1)Nc1ccc([N+](=O)[O-])cc1C(=O)Nc1ccccc1F,i,i,-5.1*,i,i,i,i,i,70%*,38%*,i,
O=[N+]([O-])c1ccccc1OCCCN1CCc2ccccc2C1,i,i,i,i,i,.,.,.,.,.,.,
CN(C)CCN(C(=O)c1ccc2c(c1)OCCO2)c1nc2c(Cl)cccc2s1,i,i,-7.2*,i,i,.,.,.,.,98%*,i,TRPC4 sel inh 2=26%*;TRPC4 spec=-22%*;HEK293 MPD ctr 2-1=i;HEK293 MPD ctr-1=-288%*
COc1cccc(-c2csc(N3CCN(C(=O)NC45CC6CC(CC(C6)C4)C5)CC3)n2)c1,i,i,i,i,i,.,.,.,.,.,.,
O=C(CN1CCCC1)N1CCCc2c1c(=O)oc1ccc(OCc3ccccc3)cc21,i,i,-6.5*,i,i,i,i,i,70%*,i,i,
CCN(CCCc1ccccc1)CCCc1ccccc1,i,i,i,i,i,.,.,.,.,.,.,
CN(C)C(=S)Nc1ccc2c(c1)OCCO2,i,i,i,i,i,.,.,.,.,.,.,
Nc1ccccc1Nc1nc2ccccc2[nH]1,i,i,-5.5*,i,i,340%*,i,88%*,i,i,.,
CCOC(=O)Cn1c(=N)n(CCOc2ccc3ccccc3c2)c2ccccc21,i,i,-5.3*,i,i,i,i,i,70%*,40%*,i,
C[C@H](NC(=O)[C@H](Cc1ccccc1)n1c(=O)[nH]c2ccccc2c1=O)C(=O)N1CCC[C@H]1C(=O)O,i,i,i,i,i,.,.,.,.,.,.,
CCOC(=O)N1CCN(C(=O)Cn2nc(-c3ccc(Cl)cc3)ccc2=O)CC1,i,i,-6.8*,i,i,.,.,.,.,57%*,.,TRPC4 sel inh 2=i;TRPC4 spec=0.5%*;HEK293 MPD ctr 2-1=i;HEK293 MPD ctr-1=2.3%*
O=C(NC1CCN(S(=O)(=O)c2ccc(F)cc2)CC1)c1cccnc1,i,i,i,i,i,.,.,.,.,.,.,
Cc1cc(C)nc(/N=C(\N)Nc2ccc(C)c([N+](=O)[O-])c2)n1,i,i,-5.4*,i,i,i,i,-19%*,36%*,i,i,
CC(O)Cn1c(N2CCCC2)nc2c1c(=O)[nH]c(=O)n2C (stereo not drawn),i,i,i,i,i,.,.,.,.,.,.,
C/C(N)=C(/C#N)C(=O)COC(=O)CC1CCCC1,i,i,i,i,i,.,.,.,.,.,.,
Nc1cccc(C(=O)NCCNC(=O)c2cccc(N)c2)c1,i,i,-7.1*,i,i,.,.,.,.,i,i,TRPC4 sel inh 2=i;TRPC4 spec=i;HEK293 MPD ctr 2-1=i;HEK293 MPD ctr-1=i
O=C(NC1CCCC1)C(c1ccccc1)N(Cc1cccnc1)C(=O)Cc1cccs1 (stereo not drawn),i,i,-6.1*,i,i,194%*,i,50%*,i,i,.,
CCOC(=O)N1CCC(n2c(SCC(=O)OCc3ccccc3)nc3ccsc3c2=O)CC1,i,i,i,i,i,.,.,.,.,.,.,
